The source of these data is the array DNA melting data of Ke et al. (doi:10.1101/2024.01.08.574731).

Data set [1] in a line: folding enthalpy; higher = less favourable; fluorescence melt of hairpins on a sequencing array, two-state fit. Particulars: sodium 0.088 M. Put shortly: (§1)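 Melting temperature and folding enthalpy were derived from bootstrapped two-state fits. The fitted temperatures were raised by 9.35 °C to agree with UV melts, and four replicates were combined by inverse variance. The underlying data were Cy3 fluorescence images of library hairpins, with annealed Cy3 and quencher oligos, on a sequenced MiSeq flow cell in 50 mM Na-HEPES pH 8.0, 25 mM NaCl, taken in 2.5 °C steps up to 60 °C, normalised to pre-quench Cy3 and to control constructs.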

Data set [2] in a line: melting temperature; fluorescence melt of hairpins on a sequencing array, two-state fit, raised by 9.35 °C to match UV melts. Conditions: sodium 0.088 M. Put shortly: as §1

Regarding GCATTGGCGAAAGCCTGC (((..(((....)))))), the folding enthalpy in data set [1] is -15.1 kcal/mol. Moreover, the Tm in data set [2] is 44.3 °C.
Turning to GCATTGGGAAACCAACGC ((.((((....)))).)), in data set [1], the folding enthalpy was -29.4 kcal/mol. For the same sequence, in data set [2], the Tm turned out to be 42.2 °C.
Take GCATTGGGAAACCAATAC (.(((((....))))).): the folding enthalpy in data set [1] is -18.4 kcal/mol. Moreover, the Tm in data set [2] amounted to 32.9 °C.
Consider GCATTGGGAAACCGATGC ((((.((....)).)))), for which the folding enthalpy in data set [1] is -50.4 kcal/mol. The Tm in data set [2] was 53.3 °C.
Consider GCATTGGGAAACTAGTGC (((.(.(....).).))), for which the folding enthalpy in data set [1] was -19.5 kcal/mol. Moreover, the Tm in data set [2] came out at 29.8 °C.
As to GCATTGTCGAAAGACTGC (((..(((....)))))), in data set [1], the folding enthalpy was -22.8 kcal/mol. For the same sequence, in data set [2], the Tm stood at 37.2 °C.
As to GCATTTACGAAAGTATGC (((..(((....)))))), the folding enthalpy in data set [1] was -22.2 kcal/mol. The Tm in data set [2] stood at 38 °C.
As to GCATTTCGAAAGAATTGC (((.(((....))).))), the folding enthalpy in data set [1] is -33.7 kcal/mol. Besides, in data set [2], the Tm worked out at 47.1 °C.
The matching figures for GCATTTGGAAACAAATAC (.(((((....))))).): -17.9 kcal/mol and 29.3 °C.
The matching figures for GCCAAACCGAAAGGTGGC (((..(((....)))))): -32 kcal/mol and 55.4 °C.
Take GCCAAACGAAAGTTGGGC (((.(((....))).))): in data set [1], the folding enthalpy is -37.2 kcal/mol. In data set [2], the Tm amounted to 61.4 °C.
As for GCCAAAGAAATTTGGC ((((((....)))))), the folding enthalpy in data set [1] is -34.6 kcal/mol. The Tm in data set [2] was 54 °C.
For the sequence GCCAAAGGAAACCTTGGC (((((.(....).))))), the folding enthalpy in data set [1] was -29 kcal/mol. For the same sequence, in data set [2], the Tm worked out at 48.1 °C.
As for GCCAACGAAAGTTACGGC ((((((....)))..))), the folding enthalpy in data set [1] was -26.1 kcal/mol. For the same sequence, the Tm in data set [2] was determined as 41.3 °C.
Take GCCAACGAAAGTTAGGC ((((((....))).))): the folding enthalpy in data set [1] is -28.9 kcal/mol. Besides, the Tm in data set [2] stood at 52.8 °C.
The matching figures for GCCAACGAAAGTTCTGGC ((((((....)))..))): -24.9 kcal/mol and 38 °C.
GCCAACGAAAGTTGGGC ((((((....))).))): in data set [1], the folding enthalpy was -14.2 kcal/mol. Moreover, the Tm in data set [2] came out at 65.7 °C.
The corresponding values for GCCAACGAAAGTTTTGGC ((((((....)))..))) are -23.2 kcal/mol and 44.6 °C.
GCCAACGGAAACACTGGC ((((..(....)..)))): the folding enthalpy in data set [1] was -14 kcal/mol. Moreover, the Tm in data set [2] came out at 29.1 °C.
In the case of GCCAACGGAAACATTGGC (((((.(....).))))), the folding enthalpy in data set [1] was -31.9 kcal/mol. The Tm in data set [2] turned out to be 44.1 °C.
The matching figures for GCCAACTCGAAAGAGGGC (((..(((....)))))): -20.2 kcal/mol and 47.3 °C.
In the case of GCCAAGGGAAACTTTGGC (((((.(....).))))), in data set [1], the folding enthalpy is -30.1 kcal/mol. Moreover, the Tm in data set [2] turned out to be 48.6 °C.
For GCCAATACGAAAGTAGGC (((..(((....)))))), in data set [1], the folding enthalpy was -25.6 kcal/mol. In addition, the Tm in data set [2] came to 44.2 °C.
For the sequence GCCAATCGAAAGATCGGC (((.(((....))).))), the folding enthalpy in data set [1] was -35.6 kcal/mol. Moreover, the Tm in data set [2] was determined as 49.8 °C.
The corresponding values for GCCAATCGAAAGATGGGC (((.(((....))).))) are -39.5 kcal/mol and 55.1 °C.
In the case of GCCAATGCGAAAGCAGGC (((..(((....)))))), in data set [1], the folding enthalpy was -21.7 kcal/mol. Besides, the Tm in data set [2] stood at 53 °C.
On to GCCACATCGAAAGATGGC (((..(((....)))))), for which the folding enthalpy in data set [1] is -15.2 kcal/mol. In addition, the Tm in data set [2] is 45.5 °C.
GCCACCGGAAACGATGGC ((((.((....)).)))): the folding enthalpy in data set [1] is -44 kcal/mol. Moreover, the Tm in data set [2] was 52.6 °C.
The matching figures for GCCACCTCGAAAGAGGGC (((..(((....)))))): -9.58 kcal/mol and 44.5 °C.
On to GCCACGCGAAAGCATCGC ((.(.((....)).).)), for which the folding enthalpy in data set [1] was -7.48 kcal/mol. Further, the Tm in data set [2] is 24 °C.
The matching figures for GCCACGCGAAAGCCAGGC (((..((....))..))): -22.7 kcal/mol and 50.2 °C.
GCCACGCGAAAGCCTAGC ((.(.((....)).).)): the folding enthalpy in data set [1] is -6.53 kcal/mol. Besides, in data set [2], the Tm came out at 14.4 °C.
The corresponding values for GCCACGCGAAAGCGAAGC ((..(((....)))..)) are -11.2 kcal/mol and 43.4 °C.
Turning to GCCACGCGAAAGCGTTGC ((.((((....)))).)), the folding enthalpy in data set [1] is -20.2 kcal/mol. For the same sequence, in data set [2], the Tm came out at 57.6 °C.
Take GCCACGGCGAAAGCCGGC (((..(((....)))))): the folding enthalpy in data set [1] is -7.83 kcal/mol. Also, the Tm in data set [2] worked out at 49.1 °C.
Regarding GCCACGGGAAACCACGGC (((..((....))..))), in data set [1], the folding enthalpy is -34.4 kcal/mol. The Tm in data set [2] was 46.5 °C.
With GCCACGGGAAACCATGGC ((((.((....)).)))), the folding enthalpy in data set [1] was -47.8 kcal/mol. In data set [2], the Tm was 48.6 °C.
The matching figures for GCCACGGGAAACCGCAGC ((..(((....)))..)): -17.4 kcal/mol and 34.1 °C.
The corresponding values for GCCACTGGAAACAGCAGC ((..(((....)))..)) are -11.8 kcal/mol and 25.5 °C.
GCCACTGGAAACAGCGGC (((.(((....))).))): the folding enthalpy in data set [1] is -42.6 kcal/mol. In addition, the Tm in data set [2] is 52.9 °C.
GCCAGAGGAAACTCTGGC (((((((....))))))): in data set [1], the folding enthalpy is -44.8 kcal/mol. Further, in data set [2], the Tm stood at 69.1 °C.
The corresponding values for GCCAGCGAAAGCTATGGC ((((((....)))..))) are -21.4 kcal/mol and 55.3 °C.
In the case of GCCAGCGAAAGCTGAGGC ((((((....)))..))), in data set [1], the folding enthalpy is -15.5 kcal/mol. Moreover, in data set [2], the Tm amounted to 53.5 °C.
The corresponding values for GCCAGCGGAAACACTGGC (((((.(....).))))) are -39.2 kcal/mol and 52.8 °C.
For the sequence GCCAGGCGAAAGCATAGC ((.(.((....)).).)), the folding enthalpy in data set [1] is -11.1 kcal/mol. Besides, in data set [2], the Tm amounted to 37.8 °C.
The matching figures for GCCAGGCGAAAGCCGCGC ((..(((....)))..)): -18 kcal/mol and 58.4 °C.
Turning to GCCAGGCGAAAGCGCGGC (((..((....))..))), the folding enthalpy in data set [1] was -18.6 kcal/mol. In data set [2], the Tm worked out at 59.6 °C.
With GCCAGGCGAAAGCGTAGC ((.(.((....)).).)), in data set [1], the folding enthalpy is -7.64 kcal/mol. In addition, the Tm in data set [2] turned out to be 38.9 °C.
Take GCCAGGCGAAAGCGTTGC ((.(.((....)).).)): the folding enthalpy in data set [1] is -16.6 kcal/mol. In addition, the Tm in data set [2] came to 34.2 °C.
With GCCAGGCGAAAGCTAGGC (((..((....))..))), the folding enthalpy in data set [1] was -27.9 kcal/mol. For the same sequence, in data set [2], the Tm turned out to be 61.3 °C.
In the case of GCCAGGCGAAAGCTCGGC (((..((....))..))), the folding enthalpy in data set [1] is -38.4 kcal/mol. Moreover, the Tm in data set [2] amounted to 59.8 °C.
With GCCAGGCGAAAGCTTAGC ((.(.((....)).).)), the folding enthalpy in data set [1] is -10.9 kcal/mol. In data set [2], the Tm came to 32.3 °C.
On to GCCAGGGGAAACCCCGAC (.(.(((....))).).), for which the folding enthalpy in data set [1] is -9.47 kcal/mol. Moreover, in data set [2], the Tm came out at 32.6 °C.
Regarding GCCAGGGGAAACCCCGGC (((.(((....))).))), the folding enthalpy in data set [1] is -38.6 kcal/mol. Further, the Tm in data set [2] was found to be 59.8 °C.
Take GCCAGGGGAAACCCTAGC ((.((((....)))).)): in data set [1], the folding enthalpy is -22.8 kcal/mol. In addition, in data set [2], the Tm worked out at 41 °C.
Turning to GCCAGTCGAAAGACGGGC (((.(((....))).))), the folding enthalpy in data set [1] was -35 kcal/mol. Besides, the Tm in data set [2] stood at 68.6 °C.
In the case of GCCAGTGGAAACACCAGC ((..(((....)))..)), in data set [1], the folding enthalpy is -13.9 kcal/mol. For the same sequence, in data set [2], the Tm stood at 33.1 °C.
On to GCCAGTGGAAACACCGGC (((.(((....))).))), for which the folding enthalpy in data set [1] was -37.1 kcal/mol. Besides, the Tm in data set [2] amounted to 49.6 °C.
With GCCAGTGGAAACATTGGC ((((.((....)).)))), in data set [1], the folding enthalpy was -37 kcal/mol. The Tm in data set [2] came to 50.8 °C.
Take GCCAGTGGAAACGCTGGC (((((.(....).))))): the folding enthalpy in data set [1] was -41.8 kcal/mol. In addition, the Tm in data set [2] worked out at 61 °C.
The corresponding values for GCCAGTGGAAACGTTGGC ((((..(....)..)))) are -24.4 kcal/mol and 48.2 °C.
The matching figures for GCCATACGAAAGTAGGC (((.(((....)))))): -28.4 kcal/mol and 52.6 °C.
Regarding GCCATCACGAAAGTGGGC (((..(((....)))))), in data set [1], the folding enthalpy was -19.4 kcal/mol. Also, in data set [2], the Tm turned out to be 47.2 °C.
For the sequence GCCATCGAAAGATAAGGC ((((((....)))..))), the folding enthalpy in data set [1] is -23.5 kcal/mol. For the same sequence, the Tm in data set [2] was 44.8 °C.
Take GCCATCGAAAGATAGGGC ((((((....)))..))): the folding enthalpy in data set [1] is -27.4 kcal/mol. For the same sequence, the Tm in data set [2] stood at 44.6 °C.
For the sequence GCCATCGAAAGATGCGGC ((((((....)))..))), the folding enthalpy in data set [1] is -16.6 kcal/mol. Further, the Tm in data set [2] was 49.2 °C.
Consider GCCATCGAAAGATTGGC ((((((....))).))), for which the folding enthalpy in data set [1] was -30.3 kcal/mol. In data set [2], the Tm turned out to be 50.7 °C.
The corresponding values for GCCATCGAAAGATTTGGC ((((((....)))..))) are -24.1 kcal/mol and 41.3 °C.
The matching figures for GCCATGCGAAAGCCTCGC ((.(.((....)).).)): -6.86 kcal/mol and 34 °C.
The matching figures for GCCATGCGAAAGCGCGGC (((..((....))..))): -20 kcal/mol and 59.2 °C.
On to GCCATGCGAAAGCGTAGC ((.(.((....)).).)), for which the folding enthalpy in data set [1] is -11.2 kcal/mol. The Tm in data set [2] worked out at 37 °C.
GCCATGCGAAAGCGTTGC ((.(.((....)).).)): in data set [1], the folding enthalpy was -18.1 kcal/mol. The Tm in data set [2] was 43.6 °C.
Consider GCCATGTCGAAAGACGGC (((..(((....)))))), for which, in data set [1], the folding enthalpy is -20.1 kcal/mol. Besides, the Tm in data set [2] worked out at 51.5 °C.
